Values after ≈ are worked out from the molar mass of the structure shown.
What was measured:
Enterococcus faecium [1] = experiment: Antibacterial activity against vancomycin-resistant Enterococcus faecium by broth liquid microdilution method; format: functional
Summary of the method: (§1)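 Isolates were identified on an automated MicroScan WalkAway 96 system. Susceptibility was tested by broth microdilution following CLSI guidelines. MIC was taken as the lowest concentration giving complete inhibition of bacterial growth. S. aureus ATCC 29213 served as the control strain.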

Staphylococcus aureus [2] = experiment: Antibacterial activity against methicillin-sensitive Staphylococcus aureus by broth liquid microdilution method; format: functional; summary of the method: as §1
Staphylococcus aureus [3] = experiment: Antibacterial activity against methicillin-resistant Staphylococcus aureus by broth liquid microdilution method; format: functional; summary of the method: as §1
Enterococcus faecalis [4] = experiment: Antibacterial activity against linezolid-resistant Enterococcus faecalis by broth liquid microdilution method; format: functional; summary of the method: as §1
Staphylococcus aureus [5] = experiment: Antibacterial activity against Staphylococcus aureus ATCC 29213 by broth liquid microdilution method; format: functional; summary of the method: as §1
[6] = target: T1, MAO-A (amine oxidase [flavin-containing] A) (Homo sapiens, UniProt P21397); experiment: Inhibition of recombinant human MAOA expressed in baculovirus infected Sf9 insect cells at 30 uM using luciferin derived substrate pretreated for 15 mins followed by substrate addition and measured after 60 mins by luminescence assay relative to control; details: probe luciferin derived substrate
T1 sequence (P21397 whole entry): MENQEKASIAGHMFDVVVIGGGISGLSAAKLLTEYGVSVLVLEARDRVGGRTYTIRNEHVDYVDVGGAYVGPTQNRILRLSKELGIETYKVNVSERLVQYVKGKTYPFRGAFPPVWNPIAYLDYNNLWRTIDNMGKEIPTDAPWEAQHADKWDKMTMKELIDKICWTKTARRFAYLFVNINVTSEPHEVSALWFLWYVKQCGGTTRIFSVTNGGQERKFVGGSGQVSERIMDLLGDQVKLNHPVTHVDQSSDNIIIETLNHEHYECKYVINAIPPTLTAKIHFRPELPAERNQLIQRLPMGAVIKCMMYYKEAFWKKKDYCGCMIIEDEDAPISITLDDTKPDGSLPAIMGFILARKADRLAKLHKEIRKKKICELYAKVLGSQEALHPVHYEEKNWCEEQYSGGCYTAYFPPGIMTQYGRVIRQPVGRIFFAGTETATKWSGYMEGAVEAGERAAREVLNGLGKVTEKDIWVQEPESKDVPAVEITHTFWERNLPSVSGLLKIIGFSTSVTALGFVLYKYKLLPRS
Summary of the method: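 Human recombinant MAO-A with MAO-Glo luminescent kit. Compounds in DMSO (final 1% DMSO) preincubated with enzyme 15 min at room temperature, then luciferin derivative substrate added and reacted 60 min at room temperature. Luciferase detection reagent added for 20 min before luminescence read. Buffer replacing enzyme served as 100% inhibition control and DMSO as no-inhibition control; percent inhibition calculated against both.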

Enterococcus faecium [7] = experiment: Antibacterial activity against vancomycin-resistant Enterococcus faecium clinical isolates by broth liquid microdilution method; format: functional; summary of the method: as §1
Staphylococcus aureus [8] = experiment: Potency index, ratio of linezolid MIC to test compound MIC for methicillin-sensitive Staphylococcus aureus; format: functional
Staphylococcus aureus [9] = experiment: Potency index, ratio of linezolid MIC to test compound MIC for Staphylococcus aureus ATCC 29213; format: functional
Summary of the method: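 MIC by broth microdilution per CLSI guidelines, taken as the lowest concentration giving complete growth inhibition; isolates identified on MicroScan WalkAway 96; S. aureus ATCC29213 used as control strain. Index expressed as linezolid MIC divided by test compound MIC.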

Staphylococcus aureus [10] = experiment: Antibacterial activity against methicillin-resistant Staphylococcus aureus clinical isolates by broth liquid microdilution method; format: functional; summary of the method: as §1
Enterococcus faecalis [11] = experiment: Antibacterial activity against linezolid-resistant Enterococcus faecalis clinical isolates by broth liquid microdilution method; format: functional; summary of the method: as §1
Staphylococcus aureus [12] = experiment: Antibacterial activity against methicillin-sensitive Staphylococcus aureus clinical isolates by broth liquid microdilution method; format: functional; summary of the method: as §1
[13] = Half life in human liver microsomes at 1.5 uM in presence of NADPH by LC-MS analysis; format: ADME, microsome
Summary of the method: (§2)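 Human liver microsomes with 1.5 µM compound in a 0.75 mg/mL microsome mix were pre-warmed at 37 °C for 5 min. Reaction started with NADPH (6 mM stock). Samples were quenched with acetonitrile plus internal standard at 0, 5, 15, 30 and 45 min, then read by LC/MS, in duplicate. T1/2 = ln(2)/k from the log-linear slope; Clint derived from T1/2; % remaining read at 45 min.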

[14] = Intrinsic clearance in human liver microsomes at 1.5 uM pretreated for 5 mins followed by NADPH addition measured after 5 to 45 mins by LC-MS analysis; format: ADME, microsome; details: read-out: CLH; summary of the method: as §2
HepG2 = experiment: Cytotoxicity against human HepG2 cells after 48 hrs by MTT assay; format: cell-based; details: HepG2, 48 h
Summary of the method: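 HepG2 cells grown in RPMI1640 with 10% FBS; about 4×10⁴ cells per well seeded in MEM, incubated 24 h at 37 ℃ in 5% CO₂, then exposed to compounds at indicated final concentrations for 48 h. MTT added (final 0.5 mg/mL) for 4 h at 37 ℃, formazan dissolved in DMSO, absorbance read at 492 nm. Triplicate runs; IC50 as mean ± SD.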

[15] = Stability in human liver microsomes assessed as parent compound remaining at 1.5 uM pretreated for 5 mins followed by NADPH addition measured after 45 mins by LC-MS analysis; format: ADME, microsome; details: read-out: Stability; summary of the method: as §2

SMILES	MIC (Enterococcus faecium [1]) [µg/mL]	MIC (Staphylococcus aureus [2]) [µg/mL]	MIC (Staphylococcus aureus [3]) [µg/mL]	MIC (Enterococcus faecalis [4]) [µg/mL]	MIC (Staphylococcus aureus [5]) [µg/mL]	inhibition at 1 h, 30 µM [6] [%]	MIC (Enterococcus faecium [7]) [µg/mL]	MIC50 (Enterococcus faecium [7]) [µg/mL]	MIC90 (Enterococcus faecium [7]) [µg/mL]	Ratio (Staphylococcus aureus [8])	Ratio (Staphylococcus aureus [9])	MIC50 (Staphylococcus aureus [10]) [µg/mL]	MIC90 (Staphylococcus aureus [10]) [µg/mL]	MIC (Enterococcus faecalis [11]) [µg/mL]	MIC50 (Enterococcus faecalis [11]) [µg/mL]	MIC90 (Enterococcus faecalis [11]) [µg/mL]	MIC (Staphylococcus aureus [12]) [µg/mL]	MIC50 (Staphylococcus aureus [12]) [µg/mL]	MIC90 (Staphylococcus aureus [12]) [µg/mL]	IC50 (HepG2) [µM]	other results
CC(=O)NC[C@H]1CN(c2ccc(-c3ccc(/C=N/N4CCCCC4)cc3)c(F)c2)C(=O)O1	0.5 (≈ 1.14 µM)	0.25 (≈ 0.57 µM)	0.25 (≈ 0.57 µM)	0.25 (≈ 0.57 µM)	0.25 (≈ 0.57 µM)	–	–	–	–	–	–	–	–	–	–	–	–	–	–	–	–
CC(=O)NC[C@H]1CN(c2ccc(-c3ccc(/C=N/N4CCSCC4)cc3)c(F)c2)C(=O)O1	0.0675 (≈ 0.148 µM)	0.0675 (≈ 0.148 µM)	0.0675 (≈ 0.148 µM)	0.0675 (≈ 0.148 µM)	0.0675 (≈ 0.148 µM)	81	0.0625 to 0.5 (≈ 0.137 to 1.1 µM)	0.15 (≈ 0.329 µM)	0.5 (≈ 1.1 µM)	15 - 30	15 - 30	0.125 (≈ 0.274 µM)	0.25 (≈ 0.548 µM)	0.0625 to 0.25 (≈ 0.137 to 0.548 µM)	0.125 (≈ 0.274 µM)	0.5 (≈ 1.1 µM)	0.0625 to 0.25 (≈ 0.137 to 0.548 µM)	0.125 (≈ 0.274 µM)	0.25 (≈ 0.548 µM)	–	–
CC(=O)NC[C@H]1CN(c2ccc(-c3ccc(/C=N/N4CC[S+]([O-])CC4)cc3)c(F)c2)C(=O)O1	0.0675 (≈ 0.143 µM)	0.0675 (≈ 0.143 µM)	0.0675 (≈ 0.143 µM)	0.0675 (≈ 0.143 µM)	0.0675 (≈ 0.143 µM)	88	0.0625 to 0.5 (≈ 0.132 to 1.06 µM)	0.125 (≈ 0.265 µM)	0.5 (≈ 1.06 µM)	15 - 30	15 - 30	0.125 (≈ 0.265 µM)	0.25 (≈ 0.529 µM)	0.0625 to 0.25 (≈ 0.132 to 0.529 µM)	0.125 (≈ 0.265 µM)	0.5 (≈ 1.06 µM)	0.0625 to 0.25 (≈ 0.132 to 0.529 µM)	0.125 (≈ 0.265 µM)	0.25 (≈ 0.529 µM)	–	–
CC(=O)NC[C@H]1CN(c2ccc(-c3ccc(/C=N/N4CCN(C)CC4)cc3)c(F)c2)C(=O)O1	0.0675 (≈ 0.149 µM)	0.0675 (≈ 0.149 µM)	0.0675 (≈ 0.149 µM)	0.0675 (≈ 0.149 µM)	0.0675 (≈ 0.149 µM)	71	0.0625 to 0.5 (≈ 0.138 to 1.1 µM)	0.25 (≈ 0.551 µM)	0.5 (≈ 1.1 µM)	15 - 30	15 - 30	0.0625 (≈ 0.138 µM)	0.125 (≈ 0.276 µM)	0.0625 to 0.25 (≈ 0.138 to 0.551 µM)	0.125 (≈ 0.276 µM)	0.125 (≈ 0.276 µM)	0.0625 to 0.25 (≈ 0.138 to 0.551 µM)	0.0625 (≈ 0.138 µM)	0.125 (≈ 0.276 µM)	0.82	half-life at 1.5 µM [13]: 1.21 h; CLint scaled at 1.5 µM [14]: 23.9 mL/min/kg; remaining at 0.75 h, 1.5 µM [15]: 64.7%
CC(=O)NC[C@H]1CN(c2ccc(N3CCOCC3)c(F)c2)C(=O)O1 [LINEZOLID]	2 (≈ 5.93 µM)	1 (≈ 2.96 µM)	1 (≈ 2.96 µM)	> 16	1 (≈ 2.96 µM)	74	1 to 4 (≈ 2.96 to 11.9 µM)	2 (≈ 5.93 µM)	4 (≈ 11.9 µM)	–	–	2 (≈ 5.93 µM)	4 (≈ 11.9 µM)	> 16	> 16	> 16	1 to 2 (≈ 2.96 to 5.93 µM)	2 (≈ 5.93 µM)	2 (≈ 5.93 µM)	> 25	MIC (Staphylococcus aureus [10]): 1 to 4 µg/mL (≈ 2.96 to 11.9 µM); remaining at 0.75 h, 1.5 µM [15]: 104%
CC(=O)NC[C@H]1CN(c2ccc(-c3ccc(CNCc4cnn[nH]4)cc3)c(F)c2)C(=O)O1 [RADEZOLID]	0.5 (≈ 1.14 µM)	0.5 (≈ 1.14 µM)	0.5 (≈ 1.14 µM)	0.5 (≈ 1.14 µM)	0.5 (≈ 1.14 µM)	–	–	–	–	–	–	–	–	–	–	–	–	–	–	–	–
